The target of data set [1] is 3',5'-cyclic-AMP phosphodiesterase 4B (Homo sapiens, UniProt Q07343). The data set is described as follows: Inhibition of human PDE4B in Sf9 cells. Format: cell-based. A digest of the protocol:
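Catalytic activity of human recombinant PDE4B enzyme was measured by scintillation proximity assay (SPA).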

Data set [2] can be described thus: Inhibition of PDE3. In short, it runs like this: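 Inhibition of PDE3 isolated from bovine aorta, measured as loss of catalytic activity by scintillation proximity assay (SPA).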
Data set [3] is described as follows: Selectivity for human PDE4B over PDE5.
Another data set relates to PBMC. Put plainly: Inhibition of TNF alpha production in human PBMC cells by ELISA. Format: functional, cell-based. A digest of the protocol: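 PBMCs were isolated from heparinised human blood by centrifugation on histopaque (1000g, 30 min), washed, and resuspended at 5 × 10⁵ cells/ml in RPMI1640 with 10% foetal calf serum, 1% L-glutamine and 1% penicillin/streptomycin. Cells were preincubated with compound for 1 h at 37 °C, 5% CO₂, then stimulated with LPS (1 ng/ml final) for a further 20 h.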
(An ELISA detects its analyte on a solid surface through an enzyme-linked reagent.)

Data set [4] in a line: Selectivity for human PDE4B over PDE3.
Data set [5] can be described thus: Inhibition of PDE5. In short, it runs like this:
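Inhibition of human recombinant PDE5 catalytic activity, measured by scintillation proximity assay.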

Data set [6] in a line: Half life in po dosed rat. As to conditions: in vivo. In kind it is ADME, organism-based.
The nature of data set [7]: Oral bioavailability in rat. In kind it is ADME, organism-based. As to conditions: in vivo.

The source of these data is ChEMBL document CHEMBL1157491, “Pyrazolopyridines as a novel structural class of potent and selective PDE4 inhibitors” (Bioorg Med Chem Lett, 2008).

What is called IC50 is the concentration that gives 50% inhibition. Usually pIC50 stands for −log10 of the IC50, conventionally taken in molar units. Read a high pIC50 as a low IC50. In general, half-life refers to the time needed for the level to fall by half in the phase considered. The term bioavailability denotes dose-corrected exposure relative to a reference, in per cent. High values mean much systemic uptake, low ones little systemic uptake.

Chain of 3',5'-cyclic-AMP phosphodiesterase 4B (Q07343 whole entry): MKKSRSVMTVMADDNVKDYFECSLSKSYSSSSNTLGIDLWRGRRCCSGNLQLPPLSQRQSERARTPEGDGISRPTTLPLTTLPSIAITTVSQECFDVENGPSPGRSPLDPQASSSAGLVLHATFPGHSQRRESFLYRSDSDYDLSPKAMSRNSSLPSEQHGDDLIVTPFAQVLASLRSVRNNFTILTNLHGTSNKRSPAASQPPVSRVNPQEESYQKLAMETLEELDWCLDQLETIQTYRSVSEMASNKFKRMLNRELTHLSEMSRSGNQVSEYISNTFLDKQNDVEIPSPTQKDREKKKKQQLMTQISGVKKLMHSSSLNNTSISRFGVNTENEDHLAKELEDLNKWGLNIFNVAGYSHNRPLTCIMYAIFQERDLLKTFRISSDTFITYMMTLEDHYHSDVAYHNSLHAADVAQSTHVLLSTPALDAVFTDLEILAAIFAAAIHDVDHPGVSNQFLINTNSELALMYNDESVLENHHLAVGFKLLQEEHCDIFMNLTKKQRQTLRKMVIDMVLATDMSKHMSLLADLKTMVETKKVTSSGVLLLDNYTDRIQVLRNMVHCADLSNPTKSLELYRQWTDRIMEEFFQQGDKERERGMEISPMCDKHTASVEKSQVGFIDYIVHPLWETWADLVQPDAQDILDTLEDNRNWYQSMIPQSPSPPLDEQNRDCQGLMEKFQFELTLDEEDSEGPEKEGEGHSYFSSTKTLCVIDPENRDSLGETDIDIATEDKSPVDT

For `CCOC(=O)c1cnc2c(cnn2C(C)C)c1NC1CCOCC1`, the half-inhibitory concentration (IC50) in data set [1] was 200 nM.
In the case of `CCn1ncc2c(NC3CCOCC3)c(C(=O)NCC3CCCCC3)cnc21`, the IC50 was 7.94 nM in data set [1] and 63.1 nM in the data set on PBMC. Also, the pIC50 in data set [2] was under 4.5; in data set [5], 5.5. Moreover, the Selectivity ratio in data set [3] and in data set [4] was over 100 in each case.
In data set [1], `CCOC(=O)c1cnc2c(cnn2Cc2ccccc2)c1NC1CCOCC1` had a concentration for half-maximal inhibition (IC50) of 3980 nM.
`CCOC(=O)c1cnc2c(cnn2CC)c1NCc1ccc(F)cc1`: in data set [1], the midpoint of inhibition, the IC50, lay at 316 nM.
The same measure, in the same setting: the result for `CCOC(=O)c1cnc2c(cnn2CC)c1NC1CCOCC1` reads 10 nM; that for `CCCCNc1c(C(=O)OCC)cnc2c1cnn2CC` [CARTAZOLATE], 200 nM.
On to `CCn1ncc2c(NC3CCOCC3)c(C(=O)N3CCCC3)cnc21`, for which, in data set [1], the IC50 was 158 nM. Besides, the Selectivity ratio in data set [3] and in data set [4] was over 100 each time.
Take `CCOC(=O)c1cnc2c(cnn2CC)c1N(C)C1CCOCC1`: the IC50 in data set [1] is 251 nM.
As to `CCOC(=O)c1cnc2c(cnn2CC)c1NC1CCCC1`, the concentration for half-maximal inhibition (IC50) in data set [1] was 63.1 nM.
For the compound `CCOC(=O)c1cnc2c(cnn2CC)c1NS(=O)(=O)c1ccccc1`, the 50% inhibitory concentration (IC50) in data set [1] was over 31600 nM.
`CCn1ncc2c(NC3CCOCC3)c(C(=O)NC3CCN(C(C)=O)CC3)cnc21` gave an IC50 in data set [1] of 126 nM. Further, the Selectivity ratio in data set [3] and in data set [4] was over 100 each time.
Regarding `CCn1ncc2c(NC3CCOCC3)c(C(=O)Nc3ccc(F)cc3)cnc21`, the negative logarithm of the IC50 (pIC50) is given as under 4.5 in data set [2] and under 4.7 in data set [5]. The Selectivity ratio in data set [3] and in data set [4] was over 100 each time. In the data set with PBMC, this compound had an IC50 of 39.8 nM.
Regarding `CCOC(=O)c1cnc2c(cnn2CC)c1NCC(C)C`, in data set [1], the concentration for half-maximal inhibition (IC50) is 15.8 nM.
The same measure, in the same setting: the result for `CCOC(=O)c1cnc2c(cnn2CC)c1Nc1ccccc1` reads 158 nM.
In the case of `CCn1ncc2c(NC3CCOCC3)c(C(=O)NC3CC3)cnc21`, half-maximal inhibition in data set [1] (IC50) required 100 nM. Further, the Selectivity ratio in data set [3] and in data set [4] was over 100 throughout.
In data set [1], `CCCn1ncc2c(NC3CCOCC3)c(C(=O)OCC)cnc21` gave an IC50 of 100 nM.
Turning to `CCC(CC)CNC(=O)c1cnc2c(cnn2CC)c1NC1CCOCC1`, the IC50 in data set [1] is 20 nM; in the data set with PBMC, 79.4 nM. For the same compound, the results for the pIC50 in data set [2] and in data set [5] were under 4.5 and 4.8, respectively. For the same compound, the Selectivity ratio in data set [3] and in data set [4] was over 100 each time.
On to `CCOC(=O)c1cnc2c(cnn2-c2ccccc2)c1NC1CCOCC1`, for which it took 3160 nM to reach half-maximal inhibition in data set [1] (IC50).
Take `CCOC(=O)CCn1ncc2c(NC3CCOCC3)c(C(=O)OCC)cnc21`: the 50% inhibitory concentration (IC50) in data set [1] was 5010 nM.
The compound `CCOC(=O)c1cnc2[nH]ncc2c1NC1CCOCC1` had a 50% inhibitory concentration (IC50) in data set [1] of 2000 nM.
Still for that read-out and setting: under `CCOC(=O)c1cnc2c(cnn2CCO)c1NC1CCOCC1` stands 158 nM.
Same read-out and setting: the result for `CCOC(=O)c1cnc2c(cnn2CC)c1N1CCCC1` reads 631 nM.
In the case of `CCn1ncc2c(NC3CCOCC3)c(C(=O)NC3CCCC3)cnc21`, the figures for the half-inhibitory concentration (IC50) (in data set [1]; in the data set with PBMC) were 50.1 nM and 158 nM, respectively. The pIC50 is under 4.5 in data set [2] and under 4.7 in data set [5]. The Selectivity ratio in data set [3] and in data set [4] was over 100 in each case.
As for `CCn1ncc2c(NC3CCOCC3)c(C(=O)N(C)Cc3ccccc3)cnc21`, it took 50.1 nM to reach half-maximal inhibition in data set [1] (IC50). Moreover, the Selectivity ratio in data set [3] and in data set [4] was over 100 in each case.
In data set [1], `CCOC(=O)c1cnc2c(cnn2C)c1NC1CCOCC1` showed an IC50 of 251 nM.
In the case of `CCn1ncc2c(NC3CCOCC3)c(C(N)=O)cnc21`, the concentration for half-maximal inhibition (IC50) in data set [1] is 25.1 nM; with PBMC, 79.4 nM. Further, the pIC50 was under 4.5 in data set [2] and 4.8 in data set [5]. Also, the Selectivity ratio in data set [3] and in data set [4] was over 100 each time.
`CCn1ncc2c(NC3CCOCC3)c(C(=O)NCc3ccccc3)cnc21`: the pIC50 in data set [2] is given as under 4.5; in data set [5], 5.7. In data set [6], the half-life is 1.6 h. Further, the Selectivity ratio in data set [3] and in data set [4] was over 100 throughout. The same compound had a 50% inhibitory concentration (IC50) with PBMC of 20 nM. In data set [7], this compound returned a bioavailability of 35%.
`CCOC(=O)c1cnc2c(cnn2CC)c1NC(=O)c1ccccc1` gave a half-inhibitory concentration (IC50) in data set [1] of 2510 nM.
Regarding `CCOC(=O)c1cnc2c(cnn2CC)c1Nc1ccc(OC)cc1`, in data set [1], the half-maximal inhibitory concentration (IC50) is 1000 nM.
